According to ChEMBL document CHEMBL1149792, “Synthesis and adenosine receptor binding studies of some novel triazolothienopyrimidines” (Eur J Med Chem, 2008):

What was measured:
[1] = biological target: T1, Adenosine receptor A1 (Rattus norvegicus) (UniProt P25099); test: Inhibition of rat adenosine A1 receptor at 1 uM
T1 sequence (whole entry): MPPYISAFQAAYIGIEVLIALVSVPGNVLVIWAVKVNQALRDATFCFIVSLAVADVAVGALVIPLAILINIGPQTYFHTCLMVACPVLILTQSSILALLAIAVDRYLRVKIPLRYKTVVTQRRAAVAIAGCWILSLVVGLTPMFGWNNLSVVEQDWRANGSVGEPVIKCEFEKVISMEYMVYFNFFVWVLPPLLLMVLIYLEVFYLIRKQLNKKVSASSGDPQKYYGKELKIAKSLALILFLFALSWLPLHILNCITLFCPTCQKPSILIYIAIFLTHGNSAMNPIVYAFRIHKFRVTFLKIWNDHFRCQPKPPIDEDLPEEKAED
Method in brief: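 Single-concentration screen measured as percent inhibition of [3H]CCPA (0.5 nM) binding to rat cortical membranes, run at room temperature for 90 min with 2.5% DMSO final. Nonspecific binding was defined with 2-chloroadenosine. Separation was by GF/B filtration, with scintillation counting of bound radioactivity.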

Adenosine receptor A1 = biological target: T2, Adenosine receptor A1 (Rattus norvegicus, UniProt P25099); test: Displacement of [3H]CCPA from rat adenosine A1 receptor
T2 sequence (P25099 whole entry): T1 sequence (whole entry)
Method in brief: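 Rat brain cortical membranes (from frozen rat brains) were incubated with [3H]CCPA at 0.5 nM at room temperature for 90 min. Compounds were added from DMSO stocks, giving 2.5% DMSO final. 2-Chloroadenosine defined nonspecific binding. Bound radioactivity was separated by GF/B filtration and counted by scintillation. Compounds giving over 20% inhibition in the single-concentration screen were tested at six concentrations to derive Ki.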

| inhibition [1] [%] | Ki (Adenosine receptor A1) [nM] | Compound |
| --- | --- | --- |
| 21 | 2100 | CCc1nc2sc(C)c(C)c2c2n[nH]c(=S)n12 |
| 0 | – | O=C(c1ccccc1)c1nc2sc3c(c2c2n[nH]c(=S)n12)CCCC3 |
| 0 | – | S=c1[nH]nc2c3c4c(sc3nc(-c3ccccc3)n12)CCCC4 |
| 0 | – | Cc1sc2nc(C(=O)c3ccccc3)n3c(=S)[nH]nc3c2c1C |
| 0 | – | Cc1sc2nc(-c3ccccc3)n3c(=S)[nH]nc3c2c1C |
| 13 | – | CCCc1nc2sc(C)c(C)c2c2n[nH]c(=S)n12 |
| 0 | – | CCCc1nc2sc3c(c2c2n[nH]c(=S)n12)CCCC3 |
| 56 | 1170 | CCc1nc2sc3c(c2c2n[nH]c(=S)n12)CCCC3 |
| 4 | – | Cc1sc2nc(C)n3c(=S)[nH]nc3c2c1C |
| 0 | – | S=c1[nH]nc2c3c4c(sc3nc(-c3ccncc3)n12)CCCC4 |
| 26 | 4400 | Cc1nc2sc3c(c2c2n[nH]c(=S)n12)CCCC3 |
